Experimental data: ChEMBL document CHEMBL5712087, “Targeting bromodomain-containing protein 4 (BRD4) inhibits MYC expression in colorectal cancer cells” (Neoplasia, 2019)
Activity calls are given as the source filed them. The rule behind the calls is not given here.

How the values were obtained:
Format in all cases: cell-based
[1] = target: T1, Protein cereblon/Bromodomain-containing protein 4 (Homo sapiens) (UniProt O60885+Q96SW2); experiment: PROTAC activity at BRD4/Cereblon in human LS174T cells assessed as BRD4 protein degradation at 500 nM for 2 hrs by Western blot analysis
In short: (§1)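 LS174t cells exposed 2 h to PROTAC; for washout, medium replaced and cells collected 22 h later. BRD4 by immunoblot (15 µg lysate, 10% SDS-PAGE, anti-BRD4 1:1,000 overnight at 4 °C, GAPDH/β-actin control).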

[2] = target: T1, Protein cereblon/Bromodomain-containing protein 4 (Homo sapiens); experiment: PROTAC activity at BRD4/Cereblon in human LS174T cells assessed as BRD4 protein expression at 500 nM for 2 hrs and measured 22 hrs after washout by Western blot analysis; in short: as §1
[3] = target: T1, Protein cereblon/Bromodomain-containing protein 4 (Homo sapiens); experiment: PROTAC activity at BRD4/Cereblon in human LS174T cells assessed as decrease in MYC mRNA level at 100 to 1000 nM for 24 hrs by RT-qPCR analysis; conditions: dose 100-1000 nM
In short: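 Total RNA from 10^6 cells after 24 h treatment, Trizol-extracted and integrity-checked. 0.7 µg reverse transcribed, then SYBR-type qPCR: 95 °C 5 min, 40 cycles of 95 °C 15 s/60 °C 60 s. Melting curves checked. MYC or BRD4 normalised to PPIA and ACTB by ΔΔCq. At least three experiments; means ± SD.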

[4] = target: T1, Protein cereblon/Bromodomain-containing protein 4 (Homo sapiens); experiment: PROTAC activity at BRD4/Cereblon in human fibroblast cells assessed as decrease in BRD4 protein degradation at 500 to 1000 nM for 24 hrs by Western blot analysis; conditions: dose 500-1000 nM
In short: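 Cells treated 24 h across 1 nM–10 µM range (fibroblasts at 500/1000 nM). Immunoblot: RIPA lysate with 2.5 mmol/l DTT, 15 µg per lane on 10% SDS-PAGE, nitrocellulose, 5% milk block 1 h. BRD4 or MYC primary 1:1,000 overnight at 4 °C, HRP secondary 1:10,000 for 60 min; GAPDH/β-actin loading control; ECL detection.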

[5] = target: T1, Protein cereblon/Bromodomain-containing protein 4 (Homo sapiens); experiment: PROTAC activity at BRD4/Cereblon in human COLO 320 cells assessed as decrease in BRD4 protein degradation at 5 to 10 uM for 24 hrs by Western blot analysis; conditions: dose 5-10 µM
In short: (§2)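 Eight CRC lines exposed 24 h to PROTAC at 5 or 10 µM (stocks 2 mM in DMSO, diluted in PBS or medium). Lysis in RIPA with protease/phosphatase inhibitors and 2.5 mmol/l DTT; 15 µg protein on 10% SDS-PAGE, semi-dry transfer to nitrocellulose. Anti-BRD4 or anti-MYC at 1:1,000 overnight at 4 °C; GAPDH or β-actin loading control; chemiluminescence.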

[6] = target: T1, Protein cereblon/Bromodomain-containing protein 4 (Homo sapiens); experiment: PROTAC activity at BRD4/Cereblon in human Caco-2 cells assessed as decrease in MYC protein expression at 5 to 10 uM for 24 hrs by Western blot analysis; conditions: dose 5-10 µM; in short: as §2
[7] = target: T1, Protein cereblon/Bromodomain-containing protein 4 (Homo sapiens); experiment: PROTAC activity at BRD4/Cereblon in human DLD-1 cells assessed as decrease in MYC protein expression at 5 to 10 uM for 24 hrs by Western blot analysis; conditions: dose 5-10 µM; in short: as §2
[8] = target: T1, Protein cereblon/Bromodomain-containing protein 4 (Homo sapiens); experiment: PROTAC activity at BRD4/Cereblon in human HCT116 p53-/- cells assessed as decrease in MYC protein expression at 5 to 10 uM for 24 hrs by Western blot analysis; conditions: HCT-116, dose 5-10 µM; in short: as §2
[9] = target: T1, Protein cereblon/Bromodomain-containing protein 4 (Homo sapiens); experiment: PROTAC activity at BRD4/Cereblon in human SW480 cells assessed as decrease in MYC protein expression at 5 to 10 uM for 24 hrs by Western blot analysis; conditions: dose 5-10 µM; in short: as §2
[10] = target: T2, von Hippel-Lindau disease tumor suppressor/Bromodomain-containing protein 4 (Homo sapiens) (UniProt O60885+P40337); experiment: PROTAC activity at BRD4/VHL E3 ligase in human LS174T cells assessed as BRD4 protein degradation at 250 nM for 2 hrs by Western blot analysis
In short: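 LS174t cells were exposed to PROTAC for 2 h. For washout, the PROTAC was removed by changing the culture medium and cells were harvested 22 h later. BRD4 was assessed by western blot (15 µg lysate, 10% SDS-PAGE, chemiluminescence), normalised against GAPDH/β-actin.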

[11] = target: T2, von Hippel-Lindau disease tumor suppressor/Bromodomain-containing protein 4 (Homo sapiens); experiment: PROTAC activity at BRD4/VHL E3 ligase in human LS174T cells assessed as BRD4 protein degradation at 250 nM pretreated with VHL siRNA by Western blot analysis
[12] = target: T2, von Hippel-Lindau disease tumor suppressor/Bromodomain-containing protein 4 (Homo sapiens); experiment: PROTAC activity at BRD4/VHL E3 ligase in human LS174T cells assessed as BRD4 protein degradation at 100 to 500 nM pretreated with proteasome inhibitor MG132 for 4 hrs by Western blot analysis; conditions: dose 100-500 nM
In short: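 LS174t cells were pre-incubated for 4 h with the proteasome inhibitor MG132 (10 mM DMSO stock) before PROTAC addition. BRD4 was then immunoblotted from RIPA lysates (15 µg, 10% SDS-PAGE, nitrocellulose, primary 1:1,000 overnight at 4 °C), with GAPDH/β-actin as loading control.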

[13] = target: T2, von Hippel-Lindau disease tumor suppressor/Bromodomain-containing protein 4 (Homo sapiens); experiment: PROTAC activity at BRD4/VHL E3 ligase in human fibroblast cells assessed as decrease in BRD4 protein degradation at 100 to 250 nM for 24 hrs by Western blot analysis; conditions: dose 100-250 nM
In short: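 Normal human dermal fibroblasts in 10% FCS medium were treated with 100 or 250 nM PROTAC. BRD4 and MYC protein were assessed by western blot (15 µg RIPA lysate, 10% SDS-PAGE, primary 1:1,000 overnight at 4 °C), with GAPDH/β-actin as loading control.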

[14] = target: T2, von Hippel-Lindau disease tumor suppressor/Bromodomain-containing protein 4 (Homo sapiens); experiment: PROTAC activity at BRD4/VHL E3 ligase in human HCT116 p53+/+ cells assessed as decrease in BRD4 protein degradation at 5 to 10 uM for 24 hrs by Western blot analysis; conditions: HCT-116, dose 5-10 µM; in short: as §2
[15] = target: T2, von Hippel-Lindau disease tumor suppressor/Bromodomain-containing protein 4 (Homo sapiens); experiment: PROTAC activity at BRD4/VHL E3 ligase in human Caco-2 cells assessed as decrease in MYC protein expression at 5 to 10 uM for 24 hrs by Western blot analysis; conditions: dose 5-10 µM; in short: as §2
[16] = target: T2, von Hippel-Lindau disease tumor suppressor/Bromodomain-containing protein 4 (Homo sapiens); experiment: PROTAC activity at BRD4/VHL E3 ligase in human HCT116 p53+/+ cells assessed as decrease in MYC protein expression at 5 to 10 uM for 24 hrs by Western blot analysis; conditions: HCT-116, dose 5-10 µM; in short: as §2
[17] = target: T2, von Hippel-Lindau disease tumor suppressor/Bromodomain-containing protein 4 (Homo sapiens); experiment: PROTAC activity at BRD4/VHL E3 ligase in human HCT116 p53-/- cells assessed as decrease in MYC protein expression at 5 to 10 uM for 24 hrs by Western blot analysis; conditions: HCT-116, dose 5-10 µM; in short: as §2
[18] = target: T2, von Hippel-Lindau disease tumor suppressor/Bromodomain-containing protein 4 (Homo sapiens); experiment: PROTAC activity at BRD4/VHL E3 ligase in human LS174T dbet1 resistant cells assessed as BRD4 protein degradation at 500 to 1000 nM for 24 hrs by Western blot analysis; conditions: dose 500-1000 nM
In short: (§3)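 Resistant LS174t cells were derived by four months' exposure to rising dBET1 concentrations, with outgrowing cells expanded. Resistant and parental cells were then treated and analysed for BRD4 and MYC protein by western blot (GAPDH/β-actin control) and for MYC mRNA by qPCR normalised to PPIA/ACTB (ΔΔCq).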

[19] = target: T2, von Hippel-Lindau disease tumor suppressor/Bromodomain-containing protein 4 (Homo sapiens); experiment: PROTAC activity at BRD4/VHL E3 ligase in human LS174T dbet1 resistant cells assessed as MYC mRNA level at 500 to 1000 nM for 24 hrs by RT-qPCR analysis; conditions: dose 500-1000 nM; in short: as §3

T2 sequence (P40337 whole entry, looked up, other chains not shown): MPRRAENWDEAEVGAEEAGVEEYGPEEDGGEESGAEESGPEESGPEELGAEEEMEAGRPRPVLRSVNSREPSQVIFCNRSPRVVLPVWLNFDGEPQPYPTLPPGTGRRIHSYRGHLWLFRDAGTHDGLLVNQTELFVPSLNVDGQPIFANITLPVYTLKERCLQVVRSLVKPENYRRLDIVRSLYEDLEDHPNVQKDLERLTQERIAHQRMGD
T1 sequence (Q96SW2 whole entry, looked up, other chains not shown): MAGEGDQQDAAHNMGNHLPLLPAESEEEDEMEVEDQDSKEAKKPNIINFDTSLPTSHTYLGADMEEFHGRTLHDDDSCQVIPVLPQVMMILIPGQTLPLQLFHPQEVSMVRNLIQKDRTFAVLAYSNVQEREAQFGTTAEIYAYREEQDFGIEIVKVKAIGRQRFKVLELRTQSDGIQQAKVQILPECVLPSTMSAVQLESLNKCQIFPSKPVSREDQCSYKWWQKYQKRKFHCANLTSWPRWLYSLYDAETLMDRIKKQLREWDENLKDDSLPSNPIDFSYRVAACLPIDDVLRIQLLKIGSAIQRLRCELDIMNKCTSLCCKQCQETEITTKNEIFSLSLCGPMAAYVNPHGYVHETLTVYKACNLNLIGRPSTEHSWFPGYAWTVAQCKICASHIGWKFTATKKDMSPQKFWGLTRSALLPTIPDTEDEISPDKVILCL

Row | Compound | Activity [1] | Activity [2] | Activity [3] | Activity [4] | Activity [5] | Activity [6] | Activity [7] | Activity [8] | Activity [9] | Activity [10] | Activity [11] | Activity [12] | Activity [13] | Activity [14] | Activity [15] | Activity [16] | Activity [17] | Activity [18] | Activity [19]
1 | Cc1sc2c(c1C)C(c1ccc(Cl)cc1)=N[C@@H](CC(=O)NCCCCNC(=O)COc1cccc3c1C(=O)N(C1CCC(=O)NC1=O)C3=O)c1nnc(C)n1-2 (some centres undefined) | Active | inactive | Active | Active | Active | Active | Active | Active | inactive | – | – | – | – | – | – | – | – | – | –
2 | Cc1ncsc1-c1ccc(CNC(=O)[C@@H]2C[C@@H](O)CN2C(=O)[C@@H](NC(=O)COCCOCCOCCNC(=O)C[C@@H]2N=C(c3ccc(Cl)cc3)c3c(sc(C)c3C)-n3c(C)nnc32)C(C)(C)C)cc1 | – | – | – | – | – | – | – | – | – | Active | inactive | inactive | Active | Active | Active | Active | Active | Active | Active
